Data from article PMC7670640 (Pharmacology Research & Perspectives, 2020).

Test: Single ascending dose part
Format: in vivo, human
Method in brief: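 Healthy men in an interlocking two-cohort, four-period crossover. Each period was randomized 3:1 (6 active, 2 placebo); each participant received three ascending single oral doses and one placebo, each after a moderate-fat meal (~600 calories, ~30% fat). Two sentinel participants per period were dosed first, with a 24-h safety review before the rest. Monitoring covered AEs, vitals, ECGs, labs, physical exams, and GI/hepatobiliary abnormalities. AEs were MedDRA-coded and summarized descriptively.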

[1] = Part 1, across all drug doses in the 20 participants

With `C=C(C)[C@@H]1CC[C@]2(NCCN3CCS(=O)(=O)CC3)CC[C@]3(C)[C@H](CC[C@@H]4[C@@]5(C)CC=C(C6=CC[C@@](CF)(C(=O)O)CC6)C(C)(C)[C@@H]5CC[C@]43C)[C@@H]12` [GSK3640254] the “most common AEs: contact dermatitis, number of events” value [1] was “five”, the “most common AEs: diarrhea, number of events” value [1] was “four” and the “most common AEs: dizziness, number of events” value [1] was “four”. For the same compound, the “most common AEs: headache, number of events” value [1] was “eight”, the “most common AEs: nasopharyngitis, number of events” value [1] was “three” and the “participants reporting GI AEs” value (Part 1, eleven GI AEs in six participants) was 30%. For the same compound, the “adverse drug reactions, number” value (across both parts of the study (total includes placebo periods per Table 3)) was 12, the “trends in laboratory values or vital sign parameters” value (across doses in either part of the study) was “no clinically significant trends in laboratory values or vital sign parameters” and the “deaths or serious AEs” value (single and multiple ascending doses) was “no deaths or serious AEs were reported”. The “Adverse event: Any event” value (single dose 1 mg (N = 6)) was 3 (50) n (%), the “Adverse event: Contact dermatitis” value (single dose 1 mg (N = 6)) was 1 (17) n (%) and the “Adverse event: Cough” value (single dose 1 mg (N = 6)) was 0 n (%). The “Adverse event: Diarrhea” value (single dose 1 mg (N = 6)) was 0 n (%), the “Adverse event: Dizziness” value (single dose 1 mg (N = 6)) was 1 (17) n (%) and the “Adverse event: Gastrointestinal disorders” value (single dose 1 mg (N = 6)) was 1 (17) n (%). For the same compound, the “Adverse event: Headache” value (single dose 1 mg (N = 6)) was 1 (17) n (%), the “Adverse event: Increased transaminases” value (single dose 1 mg (N = 6)) was 0 n (%) and the “Adverse event: Nasal obstruction” value (single dose 1 mg (N = 6)) was 0 n (%). For the same compound, the “Adverse event: Nasopharyngitis” value (single dose 1 mg (N = 6)) was 0 n (%), the “Adverse event: Nightmare” value (single dose 1 mg (N = 6)) was 0 n (%) and the “Adverse event: Viral infection” value (single dose 1 mg (N = 6)) was 0 n (%). The “Adverse event: Vomiting” value (single dose 1 mg (N = 6)) was 0 n (%), the “Adverse event: Any event” value (single dose 3 mg (N = 6)) was 2 (33) n (%) and the “Adverse event: Contact dermatitis” value (single dose 3 mg (N = 6)) was 1 (17) n (%). The “Adverse event: Cough” value (single dose 3 mg (N = 6)) was 0 n (%), the “Adverse event: Diarrhea” value (single dose 3 mg (N = 6)) was 0 n (%) and the “Adverse event: Dizziness” value (single dose 3 mg (N = 6)) was 1 (17) n (%). For the same compound, the “Adverse event: Gastrointestinal disorders” value (single dose 3 mg (N = 6)) was 0 n (%), the “Adverse event: Headache” value (single dose 3 mg (N = 6)) was 0 n (%) and the “Adverse event: Increased transaminases” value (single dose 3 mg (N = 6)) was 0 n (%). For the same compound, the “Adverse event: Nasal obstruction” value (single dose 3 mg (N = 6)) was 0 n (%), the “Adverse event: Nasopharyngitis” value (single dose 3 mg (N = 6)) was 0 n (%) and the “Adverse event: Nightmare” value (single dose 3 mg (N = 6)) was 1 (17) n (%). For the same compound, the “Adverse event: Viral infection” value (single dose 3 mg (N = 6)) was 0 n (%), the “Adverse event: Vomiting” value (single dose 3 mg (N = 6)) was 0 n (%) and the “Adverse event: Any event” value (single dose 10 mg (N = 6)) was 4 (67) n (%). For the same compound, the “Adverse event: Contact dermatitis” value (single dose 10 mg (N = 6)) was 1 (17) n (%), the “Adverse event: Cough” value (single dose 10 mg (N = 6)) was 1 (17) n (%) and the “Adverse event: Diarrhea” value (single dose 10 mg (N = 6)) was 1 (17) n (%). For the same compound, the “Adverse event: Dizziness” value (single dose 10 mg (N = 6)) was 1 (17) n (%), the “Adverse event: Gastrointestinal disorders” value (single dose 10 mg (N = 6)) was 1 (17) n (%) and the “Adverse event: Headache” value (single dose 10 mg (N = 6)) was 1 (17) n (%). The “Adverse event: Increased transaminases” value (single dose 10 mg (N = 6)) was 0 n (%), the “Adverse event: Nasal obstruction” value (single dose 10 mg (N = 6)) was 1 (17) n (%) and the “Adverse event: Nasopharyngitis” value (single dose 10 mg (N = 6)) was 1 (17) n (%). For the same compound, the “Adverse event: Nightmare” value (single dose 10 mg (N = 6)) was 0 n (%), the “Adverse event: Viral infection” value (single dose 10 mg (N = 6)) was 1 (17) n (%) and the “Adverse event: Vomiting” value (single dose 10 mg (N = 6)) was 0 n (%). For the same compound, the “Adverse event: Any event” value (single dose 30 mg (N = 6)) was 3 (50) n (%), the “Adverse event: Contact dermatitis” value (single dose 30 mg (N = 6)) was 0 n (%) and the “Adverse event: Cough” value (single dose 30 mg (N = 6)) was 0 n (%). For the same compound, the “Adverse event: Diarrhea” value (single dose 30 mg (N = 6)) was 1 (17) n (%), the “Adverse event: Dizziness” value (single dose 30 mg (N = 6)) was 0 n (%) and the “Adverse event: Gastrointestinal disorders” value (single dose 30 mg (N = 6)) was 1 (17) n (%). The “Adverse event: Headache” value (single dose 30 mg (N = 6)) was 1 (17) n (%), the “Adverse event: Increased transaminases” value (single dose 30 mg (N = 6)) was 0 n (%) and the “Adverse event: Nasal obstruction” value (single dose 30 mg (N = 6)) was 0 n (%). The “Adverse event: Nasopharyngitis” value (single dose 30 mg (N = 6)) was 0 n (%), the “Adverse event: Nightmare” value (single dose 30 mg (N = 6)) was 0 n (%) and the “Adverse event: Viral infection” value (single dose 30 mg (N = 6)) was 0 n (%). For the same compound, the “Adverse event: Vomiting” value (single dose 30 mg (N = 6)) was 0 n (%), the “Adverse event: Any event” value (single dose 100 mg (N = 6)) was 3 (50) n (%) and the “Adverse event: Contact dermatitis” value (single dose 100 mg (N = 6)) was 0 n (%). For the same compound, the “Adverse event: Cough” value (single dose 100 mg (N = 6)) was 1 (17) n (%), the “Adverse event: Diarrhea” value (single dose 100 mg (N = 6)) was 2 (33) n (%) and the “Adverse event: Dizziness” value (single dose 100 mg (N = 6)) was 0 n (%). For the same compound, the “Adverse event: Gastrointestinal disorders” value (single dose 100 mg (N = 6)) was 2 (33) n (%), the “Adverse event: Headache” value (single dose 100 mg (N = 6)) was 2 (33) n (%) and the “Adverse event: Increased transaminases” value (single dose 100 mg (N = 6)) was 0 n (%). For the same compound, the “Adverse event: Nasal obstruction” value (single dose 100 mg (N = 6)) was 0 n (%), the “Adverse event: Nasopharyngitis” value (single dose 100 mg (N = 6)) was 1 (17) n (%) and the “Adverse event: Nightmare” value (single dose 100 mg (N = 6)) was 0 n (%). The “Adverse event: Viral infection” value (single dose 100 mg (N = 6)) was 1 (17) n (%), the “Adverse event: Vomiting” value (single dose 100 mg (N = 6)) was 2 (33) n (%) and the “Adverse event: Any event” value (single dose 200 mg (N = 6)) was 4 (67) n (%). The “Adverse event: Contact dermatitis” value (single dose 200 mg (N = 6)) was 1 (17) n (%), the “Adverse event: Cough” value (single dose 200 mg (N = 6)) was 0 n (%) and the “Adverse event: Diarrhea” value (single dose 200 mg (N = 6)) was 0 n (%). For the same compound, the “Adverse event: Dizziness” value (single dose 200 mg (N = 6)) was 0 n (%), the “Adverse event: Gastrointestinal disorders” value (single dose 200 mg (N = 6)) was 0 n (%) and the “Adverse event: Headache” value (single dose 200 mg (N = 6)) was 1 (17) n (%). For the same compound, the “Adverse event: Increased transaminases” value (single dose 200 mg (N = 6)) was 1 (17) n (%), the “Adverse event: Nasal obstruction” value (single dose 200 mg (N = 6)) was 0 n (%) and the “Adverse event: Nasopharyngitis” value (single dose 200 mg (N = 6)) was 0 n (%). The “Adverse event: Nightmare” value (single dose 200 mg (N = 6)) was 0 n (%), the “Adverse event: Viral infection” value (single dose 200 mg (N = 6)) was 0 n (%) and the “Adverse event: Vomiting” value (single dose 200 mg (N = 6)) was 0 n (%). The “Adverse event: Any event” value (single dose 400 mg (N = 6)) was 4 (67) n (%), the “Adverse event: Contact dermatitis” value (single dose 400 mg (N = 6)) was 1 (17) n (%) and the “Adverse event: Cough” value (single dose 400 mg (N = 6)) was 0 n (%). The “Adverse event: Diarrhea” value (single dose 400 mg (N = 6)) was 0 n (%), the “Adverse event: Dizziness” value (single dose 400 mg (N = 6)) was 0 n (%) and the “Adverse event: Gastrointestinal disorders” value (single dose 400 mg (N = 6)) was 1 (17) n (%). For the same compound, the “Adverse event: Headache” value (single dose 400 mg (N = 6)) was 2 (33) n (%), the “Adverse event: Increased transaminases” value (single dose 400 mg (N = 6)) was 0 n (%) and the “Adverse event: Nasal obstruction” value (single dose 400 mg (N = 6)) was 0 n (%). For the same compound, the “Adverse event: Nasopharyngitis” value (single dose 400 mg (N = 6)) was 1 (17) n (%), the “Adverse event: Nightmare” value (single dose 400 mg (N = 6)) was 0 n (%) and the “Adverse event: Viral infection” value (single dose 400 mg (N = 6)) was 0 n (%). For the same compound, the “Adverse event: Vomiting” value (single dose 400 mg (N = 6)) was 0 n (%), the “Adverse event: Any event” value (single dose 700 mg (N = 6)) was 1 (17) n (%) and the “Adverse event: Contact dermatitis” value (single dose 700 mg (N = 6)) was 0 n (%). For the same compound, the “Adverse event: Cough” value (single dose 700 mg (N = 6)) was 0 n (%), the “Adverse event: Diarrhea” value (single dose 700 mg (N = 6)) was 0 n (%) and the “Adverse event: Dizziness” value (single dose 700 mg (N = 6)) was 1 (17) n (%). The “Adverse event: Gastrointestinal disorders” value (single dose 700 mg (N = 6)) was 0 n (%), the “Adverse event: Headache” value (single dose 700 mg (N = 6)) was 0 n (%) and the “Adverse event: Increased transaminases” value (single dose 700 mg (N = 6)) was 0 n (%). The “Adverse event: Nasal obstruction” value (single dose 700 mg (N = 6)) was 0 n (%), the “Adverse event: Nasopharyngitis” value (single dose 700 mg (N = 6)) was 0 n (%) and the “Adverse event: Nightmare” value (single dose 700 mg (N = 6)) was 0 n (%). For the same compound, the “Adverse event: Viral infection” value (single dose 700 mg (N = 6)) was 0 n (%) and the “Adverse event: Vomiting” value (single dose 700 mg (N = 6)) was 0 n (%).
